{"source": "ChEMBL document CHEMBL5724801", "about": "“EUbOPEN Chemogenomics Library - Multiplex” (2024)", "key": {"HEK-293T": {"tested_on": "HEK-293T", "experiment": "Multiplex assay against HEK293T", "assay_type": "toxicity, cell-based", "details": "human", "method_in_brief": "(§1)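 Values for tubulin, mitochondrial-mass and membrane-permeability phenotypes are per cents of cells with healthy nuclei. These cells were identified by CellPathfinder machine-learning gating of live cells that had been stained at seeding with Hoechst33342, BioTracker Green Microtubule Cytoskeleton Dye, MitoTracker Red and Annexin V Alexa Fluor 680 and imaged on a CQ1 microscope at 37°C and 5% CO2 after compound addition. The gating first set Hoechst high-intensity objects apart from normal cells, then split normal cells into healthy, pyknosed or fragmented nuclei, and pyknosed cells into mitotic or apoptotic.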"}, "U2OS": {"tested_on": "U2OS", "experiment": "Multiplex assay against U2OS", "assay_type": "toxicity, cell-based", "details": "human", "method_in_brief": "as §1"}, "[1]": {"details": "24 h, 1 µM, compound concentration 1 uM"}, "[2]": {"details": "24 h, 10 µM, compound concentration 10 uM"}, "[3]": {"details": "48 h, 1 µM, compound concentration 1 uM"}, "[4]": {"details": "48 h, 10 µM, compound concentration 10 uM"}, "[5]": {"details": "12 h, 1 µM, compound concentration 1 uM"}, "[6]": {"details": "12 h, 10 µM, compound concentration 10 uM"}}, "note": "Several values for one entry are separate records, joined by “and”; a condition that tells them apart may be missing. Equal entries are not always repeated."}
{"molecule": "Cc1sc2c(c1C)C(c1ccc(Cl)cc1)=N[C@H](CC(=O)OC(C)(C)C)c1nnc(C)n1-2", "values": [{"measurement": "Population Tubulin-Different-Phenotype (%)", "setting": "HEK-293T; [1]", "value": "19% and 11%"}, {"measurement": "Total Cell Count", "setting": "HEK-293T; [1]", "value": "609 and 479"}, {"measurement": "Population Apoptotic (%)", "setting": "HEK-293T; [2]", "value": "41% and 49%"}, {"measurement": "Population Fragmented Nuclei (%)", "setting": "HEK-293T; [2]", "value": "8% and 3%"}, {"measurement": "Population Healthy Nuclei (%)", "setting": "HEK-293T; [2]", "value": "68% and 76%"}, {"measurement": "Population Hoechst High Intensity Objects (%)", "setting": "HEK-293T; [2]", "value": "4% and 6%"}, {"measurement": "Population Membrane Permeable-Phenotype (%)", "setting": "HEK-293T; [2]", "value": "0% and 1%"}, {"measurement": "Population Mitochondria Different-Phenotype (%)", "setting": "HEK-293T; [2]", "value": "64% and 76%"}, {"measurement": "Population Mitotic Cells (%)", "setting": "HEK-293T; [2]", "value": "58% and 50%"}, {"measurement": "Population Normal (%)", "setting": "HEK-293T; [2]", "value": "95% and 93%"}, {"measurement": "Population Pyknosed Nuclei (%)", "setting": "HEK-293T; [2]", "value": "23% and 19%"}, {"measurement": "Population Tubulin-Different-Phenotype (%)", "setting": "HEK-293T; [2]", "value": "46% and 47%"}, {"measurement": "Total Cell Count", "setting": "HEK-293T; [2]", "value": "468 and 378"}, {"measurement": "Population Apoptotic (%)", "setting": "HEK-293T; [3]", "value": "18% and 30%"}, {"measurement": "Population Fragmented Nuclei (%)", "setting": "HEK-293T; [3]", "value": "11% and 14%"}, {"measurement": "Population Healthy Nuclei (%)", "setting": "HEK-293T; [3]", "value": "80% and 79%"}, {"measurement": "Population Hoechst High Intensity Objects (%)", "setting": "HEK-293T; [3]", "value": "3% and 4%"}, {"measurement": "Population Membrane Permeable-Phenotype (%)", "setting": "HEK-293T; [3]", "value": "1% and 0%"}, {"measurement": "Population Mitochondria Different-Phenotype (%)", "setting": "HEK-293T; [3]", "value": "16% and 21%"}, {"measurement": "Population Mitotic Cells (%)", "setting": "HEK-293T; [3]", "value": "81% and 69%"}, {"measurement": "Population Normal (%)", "setting": "HEK-293T; [3]", "value": "96% and 95%"}, {"measurement": "Population Pyknosed Nuclei (%)", "setting": "HEK-293T; [3]", "value": "7% and 5%"}, {"measurement": "Population Tubulin-Different-Phenotype (%)", "setting": "HEK-293T; [3]", "value": "10% and 12%"}, {"measurement": "Total Cell Count", "setting": "HEK-293T; [3]", "value": "1012 and 685"}, {"measurement": "Population Apoptotic (%)", "setting": "HEK-293T; [4]", "value": "31% and 55%"}, {"measurement": "Population Fragmented Nuclei (%)", "setting": "HEK-293T; [4]", "value": "9% and 8%"}, {"measurement": "Population Healthy Nuclei (%)", "setting": "HEK-293T; [4]", "value": "73% and 76%"}, {"measurement": "Population Hoechst High Intensity Objects (%)", "setting": "HEK-293T; [4]", "value": "3% and 5%"}, {"measurement": "Population Membrane Permeable-Phenotype (%)", "setting": "HEK-293T; [4]", "value": 0, "unit": "%"}, {"measurement": "Population Mitochondria Different-Phenotype (%)", "setting": "HEK-293T; [4]", "value": "47% and 66%"}, {"measurement": "Population Mitotic Cells (%)", "setting": "HEK-293T; [4]", "value": "68% and 44%"}, {"measurement": "Population Normal (%)", "setting": "HEK-293T; [4]", "value": "96% and 94%"}, {"measurement": "Population Pyknosed Nuclei (%)", "setting": "HEK-293T; [4]", "value": "16% and 15%"}, {"measurement": "Population Tubulin-Different-Phenotype (%)", "setting": "HEK-293T; [4]", "value": "19% and 28%"}, {"measurement": "Total Cell Count", "setting": "HEK-293T; [4]", "value": "641 and 525"}, {"measurement": "Population Apoptotic (%)", "setting": "U2OS; [5]", "value": "81% and 71%"}, {"measurement": "Population Fragmented Nuclei (%)", "setting": "U2OS; [5]", "value": "28% and 16%"}, {"measurement": "Population Healthy Nuclei (%)", "setting": "U2OS; [5]", "value": "63% and 77%"}, {"measurement": "Population Hoechst High Intensity Objects (%)", "setting": "U2OS; [5]", "value": "2% and 4%"}, {"measurement": "Population Membrane Permeable-Phenotype (%)", "setting": "U2OS; [5]", "value": 7, "unit": "%"}, {"measurement": "Population Mitochondria Different-Phenotype (%)", "setting": "U2OS; [5]", "value": "4% and 2%"}, {"measurement": "Population Mitotic Cells (%)", "setting": "U2OS; [5]", "value": "18% and 28%"}, {"measurement": "Population Normal (%)", "setting": "U2OS; [5]", "value": "97% and 95%"}, {"measurement": "Population Pyknosed Nuclei (%)", "setting": "U2OS; [5]", "value": "8% and 6%"}, {"measurement": "Population Tubulin-Different-Phenotype (%)", "setting": "U2OS; [5]", "value": 4, "unit": "%"}, {"measurement": "Total Cell Count", "setting": "U2OS; [5]", "value": "256 and 120"}, {"measurement": "Population Apoptotic (%)", "setting": "U2OS; [6]", "value": "51% and 90%"}, {"measurement": "Population Fragmented Nuclei (%)", "setting": "U2OS; [6]", "value": "32% and 22%"}, {"measurement": "Population Healthy Nuclei (%)", "setting": "U2OS; [6]", "value": "56% and 68%"}, {"measurement": "Population Hoechst High Intensity Objects (%)", "setting": "U2OS; [6]", "value": "2% and 0%"}, {"measurement": "Population Mitochondria Different-Phenotype (%)", "setting": "U2OS; [6]", "value": "35% and 24%"}, {"measurement": "Population Normal (%)", "setting": "U2OS; [6]", "value": "97% and 100%"}, {"measurement": "Population Pyknosed Nuclei (%)", "setting": "U2OS; [6]", "value": "11% and 8%"}, {"measurement": "Total Cell Count", "setting": "U2OS; [6]", "value": "240 and 118"}, {"measurement": "Population Apoptotic (%)", "setting": "U2OS; [1]", "value": "77% and 75%"}, {"measurement": "Population Fragmented Nuclei (%)", "setting": "U2OS; [1]", "value": "22% and 20%"}, {"measurement": "Population Healthy Nuclei (%)", "setting": "U2OS; [1]", "value": "69% and 70%"}, {"measurement": "Population Hoechst High Intensity Objects (%)", "setting": "U2OS; [1]", "value": "0% and 3%"}, {"measurement": "Population Membrane Permeable-Phenotype (%)", "setting": "U2OS; [1]", "value": 5, "unit": "%"}, {"measurement": "Population Mitochondria Different-Phenotype (%)", "setting": "U2OS; [1]", "value": "1% and 2%"}, {"measurement": "Population Mitotic Cells (%)", "setting": "U2OS; [1]", "value": "22% and 25%"}, {"measurement": "Population Normal (%)", "setting": "U2OS; [1]", "value": "99% and 96%"}, {"measurement": "Population Pyknosed Nuclei (%)", "setting": "U2OS; [1]", "value": "7% and 8%"}, {"measurement": "Population Tubulin-Different-Phenotype (%)", "setting": "U2OS; [1]", "value": "1% and 2%"}, {"measurement": "Total Cell Count", "setting": "U2OS; [1]", "value": "280 and 149"}, {"measurement": "Population Apoptotic (%)", "setting": "U2OS; [2]", "value": "83% and 76%"}, {"measurement": "Population Fragmented Nuclei (%)", "setting": "U2OS; [2]", "value": "29% and 24%"}, {"measurement": "Population Healthy Nuclei (%)", "setting": "U2OS; [2]", "value": "57% and 65%"}, {"measurement": "Population Hoechst High Intensity Objects (%)", "setting": "U2OS; [2]", "value": "2% and 0%"}, {"measurement": "Population Membrane Permeable-Phenotype (%)", "setting": "U2OS; [2]", "value": "17% and 7%"}, {"measurement": "Population Mitochondria Different-Phenotype (%)", "setting": "U2OS; [2]", "value": "17% and 25%"}, {"measurement": "Population Mitotic Cells (%)", "setting": "U2OS; [2]", "value": "16% and 23%"}, {"measurement": "Population Normal (%)", "setting": "U2OS; [2]", "value": "97% and 99%"}, {"measurement": "Population Pyknosed Nuclei (%)", "setting": "U2OS; [2]", "value": "13% and 10%"}, {"measurement": "Population Tubulin-Different-Phenotype (%)", "setting": "U2OS; [2]", "value": "8% and 3%"}, {"measurement": "Total Cell Count", "setting": "U2OS; [2]", "value": "280 and 130"}, {"measurement": "Population Apoptotic (%)", "setting": "U2OS; [3]", "value": "77% and 96%"}, {"measurement": "Population Fragmented Nuclei (%)", "setting": "U2OS; [3]", "value": "20% and 21%"}, {"measurement": "Population Healthy Nuclei (%)", "setting": "U2OS; [3]", "value": "72% and 64%"}, {"measurement": "Population Hoechst High Intensity Objects (%)", "setting": "U2OS; [3]", "value": "1% and 3%"}, {"measurement": "Population Membrane Permeable-Phenotype (%)", "setting": "U2OS; [3]", "value": "5% and 7%"}, {"measurement": "Population Mitochondria Different-Phenotype (%)", "setting": "U2OS; [3]", "value": "2% and 7%"}, {"measurement": "Population Normal (%)", "setting": "U2OS; [3]", "value": "98% and 96%"}, {"measurement": "Population Pyknosed Nuclei (%)", "setting": "U2OS; [3]", "value": "6% and 14%"}, {"measurement": "Population Tubulin-Different-Phenotype (%)", "setting": "U2OS; [3]", "value": "2% and 5%"}, {"measurement": "Total Cell Count", "setting": "U2OS; [3]", "value": "415 and 228"}, {"measurement": "Population Apoptotic (%)", "setting": "U2OS; [4]", "value": "86% and 89%"}, {"measurement": "Population Fragmented Nuclei (%)", "setting": "U2OS; [4]", "value": "23% and 20%"}, {"measurement": "Population Healthy Nuclei (%)", "setting": "U2OS; [4]", "value": "57% and 68%"}, {"measurement": "Population Hoechst High Intensity Objects (%)", "setting": "U2OS; [4]", "value": "2% and 1%"}, {"measurement": "Population Membrane Permeable-Phenotype (%)", "setting": "U2OS; [4]", "value": 11, "unit": "%"}, {"measurement": "Population Mitochondria Different-Phenotype (%)", "setting": "U2OS; [4]", "value": "7% and 8%"}, {"measurement": "Population Mitotic Cells (%)", "setting": "U2OS; [4]", "value": "13% and 10%"}, {"measurement": "Population Normal (%)", "setting": "U2OS; [4]", "value": "97% and 98%"}, {"measurement": "Population Pyknosed Nuclei (%)", "setting": "U2OS; [4]", "value": "18% and 11%"}, {"measurement": "Population Tubulin-Different-Phenotype (%)", "setting": "U2OS; [4]", "value": "5% and 3%"}, {"measurement": "Total Cell Count", "setting": "U2OS; [4]", "value": "342 and 174"}]}
